In paper PMC9008867 (Therapeutic Advances in Medical Oncology, 2022):

What was measured:
[1] = tested on: Asian patients with advanced or metastatic malignancies; assay: Adverse events; type: in vivo, human; details: Schedule 1; patients n (%)
In short: (§1)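 Test compound given orally by schedule. Schedule 1: Mon/Thu, 28-day cycle. Schedule 2: Mondays weekly, 28-day cycle. Schedule 3: Mon/Wed for 2 of 3 weeks, 21-day cycle. Schedule 4: Mon/Wed/Fri, 28-day cycle. All patients received anorexia/nausea prophylaxis. AEs were recorded up to 30 days after the last dose and graded every 2 weeks for cycles 1–2, then every 4 weeks.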

[2] = tested on: Asian patients with advanced or metastatic malignancies; assay: Adverse events; type: in vivo, human; details: Schedule 2; patients n (%)
In short: as §1

[3] = tested on: Asian patients with advanced or metastatic malignancies; assay: Adverse events; type: in vivo, human; details: Schedule 3; patients n (%)
In short: as §1

[4] = tested on: Asian patients with advanced or metastatic malignancies; assay: Adverse events; type: in vivo, human; details: Schedule 4; patients n (%)
In short: as §1

[5] = tested on: Asian patients with advanced or metastatic malignancies; assay: Phase 1a 3 + 3 dose escalation: DLT, MTD, RP2D, tolerability, deaths; type: in vivo, human
In short: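 Modified 3+3 design: ≥3 patients per cohort, expanded to six after one DLT; DLTs were assessed in cycle 1. DLT was possibly drug-related grade ≥3 nonhaematological toxicity (not reversible asymptomatic electrolyte changes or hair loss). Haematological DLT: grade 4 neutropenia ≥7 days, febrile neutropenia, or grade ≥3 thrombocytopenia with bleeding. 2/6 DLTs set the MTD; RP2D was the next lower level. Deaths were counted within 30 days of last dose.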

[6] = Plasma selinexor pharmacokinetics; type: in vivo, human
XPO1 = XPO1 mRNA expression in PBMCs/leukocytes by qRT-PCR pre and post dose; type: in vivo, human; details: 40 and 50 mg/m^2, 10 patients assessed
tumour biopsies = assay: Immunohistochemistry of paired pretreatment and ontreatment tumour biopsies; type: in vivo, human
In short: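 Paired pretreatment and on-treatment tumour biopsies came from six consenting dose-escalation patients. IHC covered […], Ki67 for proliferation, and ApopTag and cleaved caspase 3 for apoptosis.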

colorectal cancer = assay: Exploratory PFS subgroup analysis in advanced colorectal cancer patients; type: in vivo, human
[7] = tested on: relapsed or refractory diffuse large B cell lymphoma; details: relapsed or refractory DLBCL; cited from earlier work
[8] = tested on: metastatic castration-resistant prostate cancer; details: eight patients with measurable disease at baseline; cited from earlier work
leukocytes = details: cited from earlier work
[9] = tested on: human melanoma cell lines; details: cited from earlier work
[10] = Schedule 2, 70 mg/m^2 once a week, six patients
[11] = Schedule 3, 50 mg/m^2, subsequent four patients
[12] = after 6 weeks of treatment vs baseline, lymphoma, thymoma, colorectal carcinoma

## O=C(/C=C\n1cnc(-c2cc(C(F)(F)F)cc(C(F)(F)F)c2)n1)NNc1cnccn1 [selinexor]
[1]
  Anaemia, Any grade: 1 (16.6) %
  Anorexia, Any grade: 4 (66.6) %
  Dehydration, Any grade: 1 (16.6) %
  Diarrhoea, Any grade: 2 (33.3) %
  Fatigue, Any grade: 6 (100) %
  Hypokalaemia, Any grade: 2 (33.3) %
  Hypomagnesemia, Any grade: 1 (16.6) %
  Hyponatremia, Any grade: 6 (100) %
  Nausea, Any grade: 1 (16.6) %
  Thrombocytopenia, Any grade: 2 (33.3) %
  Vomiting, Any grade: 1 (16.6) %
  Weight loss, Any grade: 1 (16.6) %
[2]
  Abdominal discomfort, Any grade: 4 (23.52) %
  Abdominal discomfort, G1/G2: 4 (23.52) %
  Anaemia, Any grade: 6 (35.29) %
  Anorexia, Any grade: 10 (58.8) %
  Back pain, Any grade: 1 (5.88) %
  Constipation, Any grade: 1 (5.88) %
  Diarrhoea, Any grade: 3 (17.64) %
  Edema, Any grade: 1 (5.88) %
  Fatigue, Any grade: 14 (82.35) %
  Hypokalaemia, Any grade: 2 (11.76) %
  Hypomagnesemia, Any grade: 5 (29.41) %
  Hyponatremia, Any grade: 11 (64.70) %
  Hypophosphatemia, Any grade: 3 (17.64) %
  Hypotension, Any grade: 1 (5.88) %
  Intention tremor, Any grade: 1 (5.88) %
  Mucositis, Any grade: 1 (5.88) %
  Nausea, Any grade: 11 (64.70) %
  Neutropenia, Any grade: 2 (11.76) %
  Palpitation, Any grade: 1 (5.88) %
  Pneumonitis, Any grade: 1 (5.88) %
  Raised amylase/lipase, Any grade: 1 (5.88) %
  Raised amylase/lipase, G1/G2: 1 (5.88) %
  Thrombocytopenia, Any grade: 6 (35.29) %
  Vomiting, Any grade: 7 (41.17) %
  Weight loss, Any grade: 5 (29.41) %
[3]
  Abdominal discomfort, Any grade: 3 (20) %
  Abdominal discomfort, G1/G2: 3 (20) %
  Anaemia, Any grade: 3 (20) %
  Anorexia, Any grade: 11 (73.33) %
  Conjunctivitis, Any grade: 1 (6.66) %
  Constipation, Any grade: 1 (6.66) %
  Dehydration, Any grade: 2 (13.33) %
  Diarrhoea, Any grade: 5 (33.33) %
  Dry skin, Any grade: 1 (6.66) %
  Dysgeusia, Any grade: 2 (13.33) %
  Edema, Any grade: 1 (6.66) %
  Fatigue, Any grade: 13 (86.66) %
  Giddiness, Any grade: 2 (13.33) %
  Hypocalcaemia, Any grade: 1 (6.66) %
  Hypokalaemia, Any grade: 4 (26.66) %
  Hypomagnesemia, Any grade: 6 (40) %
  Hyponatremia, Any grade: 13 (86.66) %
  Hypophosphatemia, Any grade: 6 (40) %
  Increased flatulence, Any grade: 1 (6.66) %
  Increased flatulence, G1/G2: 1 (6.66) %
  Lethargy, Any grade: 1 (6.66) %
  Nausea, Any grade: 4 (26.66) %
  Thrombocytopenia, Any grade: 4 (26.66) %
  Vomiting, Any grade: 5 (33.33) %
  Weight loss, Any grade: 4 (26.66) %
[4]
  Abdominal discomfort, Any grade: 2 (18.18) %
  Abdominal discomfort, G1/G2: 2 (18.18) %
  Anaemia, Any grade: 3 (27.27) %
  Anorexia, Any grade: 5 (45.45) %
  Cataract, Any grade: 1 (9.09) %
  Diarrhoea, Any grade: 4 (36.36) %
  Dysgeusia, Any grade: 2 (18.18) %
  Dyspnoea/Shortness of breath, Any grade: 3 (27.27) %
  Dyspnoea/Shortness of breath, G1/G2: 2 (18.18) %
  Dyspnoea/Shortness of breath, G3/G4: 1 (9.09) %
  Fatigue, Any grade: 11 (100) %
  Hypocalcaemia, Any grade: 1 (9.09) %
  Hypokalaemia, Any grade: 1 (9.09) %
  Hypomagnesemia, Any grade: 3 (27.27) %
  Hyponatremia, Any grade: 10 (90.90) %
  Hypophosphatemia, Any grade: 1 (9.09) %
  Nausea, Any grade: 2 (18.18) %
  Neutropenia, Any grade: 1 (9.09) %
  Thrombocytopenia, Any grade: 6 (54.54) %
  Vomiting, Any grade: 2 (18.18) %
  Weight loss, Any grade: 3 (27.27) %
[5]; 40 mg/m^2 given 2 out of 3 weeks, Asian patient cohort
  tolerability: most tolerable
[5]; Schedule 1, 40 mg/m^2 twice-a-week continuous, six patients
  DLTs: no DLTs were observed
[5]; Schedule 2, 50 mg/m^2 once a week, three patients
  patients with DLTs: none of the three patients
[5]; Schedule 2, 60 mg/m^2 once a week, three patients
  DLTs: did not show any DLTs
[5]; Schedule 2, 70 mg/m^2 once a week, additional four patients
  patients with grade 3 fatigue that persisted for more than 5 days: one patient
[5]; [10]
  patients with grade 3 thrombocytopenia: one patient
  patients with grade 3 vomiting: one patient
[5]; Schedule 3, 40 mg/m^2 twice a week 2 out of 3 weeks
  patients developing DLTs: 0/3
[5]; Schedule 3, 50 mg/m^2, first six patients
  patients with G3 fatigue: one out of six patients
[5]; [11]
  patients with G3 dehydration from loss of appetite: One out of the subsequent four patients
  patients with G3 hyponatremia: one other patient
[5]; Schedule 4, 16 mg/m^2 three times a week continuous
  patients with G3 diarrhoea and G3 syncope: two out of five patients
[5]; Schedule 4, 20 mg/m^2 three times a week continuous
  patients developing DLTs (G3 fatigue and G3 septicaemia): two out of six patients
[5]; Schedule 4, three-times-a-week continuous dosing
  tolerability of schedule: deemed intolerable
[5]; phase 1a cohort, none related to the study drug
  deaths within 30 days of the last study drug administration: eight
[5]; twice a week with a 1-week drug holiday every 3-week cycle
  RP2D, flat dose: 60 mg
[6]; among 40, 50 and 60 mg/m^2 doses
  AUC0-8 dose proportionality: dose-proportional
[6]; cycle 1 day 15 or cycle 2 day 8/day 15
  predose concentrations after multiple doses: either 0 or close to 0
[6]; human, plasma, oral, 40 mg/m2
  AUC(0-t): 5340 ± 1540 ng·h/mL
  Cmax: 567 ± 159 ng/mL
[6]; human, plasma, po, 60 mg/m2
  Tmax: 1 to 4 h
[6]; oral, 40-60 mg/m^2
  mean T1/2: ~ 6 h
XPO1; 4 h post dose
  patients with at least twofold induction of XPO1 mRNA: nine
XPO1; 8 h post dose
  patients with greater than twofold mRNA increases in XPO1: all 10 patients
Tumour biopsies; [12]
  apoptosis in tumour samples (IHC): increase
  proliferation in tumour samples (IHC): marked decrease
Tumour biopsies; patient with NSCLC
  XPO1 cargo protein p53 localization in tumour sections: nuclear accumulation
Colorectal cancer; RAS/PIK3CA pathway mutation vs wild-type, p = 0.09, log-rank
  HR for PFS: 0.58 (0.25–1.32)
Colorectal cancer; colorectal cancer patients with a RAS/PIK3CA pathway mutation
  median PFS: 86 days
Colorectal cancer; colorectal cancer patients, RAS/PIK3CA wild-type
  median PFS: 50 days
Colorectal cancer; one heavily pretreated colorectal cancer patient with BRAF V600E somatic mutation
  PFS: 129 days
[7]
  complete response rate: 13%
[8]
  patients achieving partial response: 25%
  patients achieving stable disease as best radiographic response: 50%
leukocytes
  PD-1 and CTLA4 gene expression: increase
[9]
  PD-L1 gene expression: induced
